The source of these data is ChEMBL document CHEMBL1159109, “Design and synthesis of some new quinoline-3-carbohydrazone derivatives as potential antimycobacterial agents” (Bioorg Med Chem Lett, 2010).

In experiment [1] the test system is Mycobacterium tuberculosis. The experiment can be described thus: Antimycobacterial activity against Mycobacterium tuberculosis H37Rv ATCC 27294 after 7 days by resazurin assay. The conditions noted are these: H37Rv ATCC 27294, 168 h. Type of experiment: functional. The method, boiled down:
(§1)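 Broth microdilution resazurin assay. Culture diluted to McFarland 2 standard in the same medium and added to fresh medium. Test compounds from 2 mg/mL DMF stocks, first tested at 1, 10 and 100, then at 0.3125–5; DMF-only controls. Incubated 37 °C for 7 days, then 0.01% resazurin added. Blue-to-pink change scored; MIC taken as lowest concentration preventing the colour change.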
(The colour change of resazurin is a common sign of viable cells or microbes.)

Experiment [2] concerns Mycolicibacterium fortuitum. The experiment can be described thus: Antimycobacterial activity against Mycobacterium fortuitum ATCC 19542 after 7 days by resazurin assay. Type of experiment: functional. The conditions noted are these: ATCC 19542, 168 h. The method, boiled down:
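M. fortuitum ATCC 19542 culture diluted to McFarland 2 standard in medium and dispensed into 96-well plates. Compounds came from 2 mg/mL DMF stocks and were screened at 1, 10 and 100, then retested at […]. Controls received DMF alone. After 7 days at 37 °C, 0.01% resazurin was added and colour read after 1 h at 37 °C. MIC was the level keeping the dye blue.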

The next experiment has as its system Vero. Put plainly: Cytotoxicity against african green monkey Vero cells after 72 hrs by MTT assay. Type of experiment: cell-based. The conditions noted are these: Chlorocebus sabaeus. The method, boiled down:
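Cells were exposed for 72 h, then viability was read as cellular conversion of MTT to formazan with a non-radioactive cell proliferation kit.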
On the technique in general: Tetrazolium assays rely on reduction of a dye to a coloured formazan, in cell work by metabolically active cells.

The test system of a further experiment is Mycobacterium. The experiment can be described thus: Inhibition of Mycobacterium membrane bound ATP synthase. The arrangement: concentration or dose not given beside the values. As to conditions: concentration not given here.
For experiment [3], the system named is Mycolicibacterium smegmatis. The experiment can be described thus: Antimycobacterial activity against Mycobacterium smegmatis MC2 155 ATCC 19420 after 7 days by resazurin assay. In kind it is functional. The conditions noted are these: MC2 155 ATCC 19420, 168 h. The procedure, abridged: as §1

Converted amounts (≈) assume the structure as drawn.

As a reminder, the MIC is the lowest concentration found to suppress growth. Broadly, the IC50 is the concentration that gives 50% inhibition. Usually inhibition stands for the percentage by which the read-out fell short of the control. As to `NNC(=O)c1ccncc1` [ISONIAZID], the MIC in experiment [1] is 1 µg/mL (≈ 7.29 µM); in experiment [2], 12.5 µg/mL (≈ 91.1 µM); in experiment [3], 50 µg/mL (≈ 365 µM). The same compound displayed a half-inhibitory concentration (IC50) with Vero of over 62.5 µg/mL. Also, the inhibition in the experiment with Mycobacterium is over 95%.
The matching figures for `CN(C)C(=O)C[C@H](CSc1ccccc1)Nc1c(C(=O)N/N=C/c2cccnc2)cnc2c(C(F)(F)F)cccc12`: 0.625 µg/mL (≈ 1.08 µM), 1 µg/mL (≈ 1.72 µM), 2.5 µg/mL (≈ 4.31 µM), over 62.5 µg/mL and over 95%.
The matching figures for `CN(C)C(=O)C[C@H](CSc1ccccc1)Nc1c(C(=O)N/N=C/c2cccc(OC(F)(F)C(F)F)c2)cnc2ccc(F)cc12`: 0.625 µg/mL (≈ 0.968 µM), 1 µg/mL (≈ 1.55 µM), 2.5 µg/mL (≈ 3.87 µM), over 62.5 µg/mL and over 95%.
As for `CSCC/C=N/NC(=O)c1cnc2c(C(F)(F)F)cccc2c1N[C@@H](CSc1ccccc1)CC(=O)N(C)C`, the MIC is 10 µg/mL (≈ 17.3 µM) in experiment [1], over 100 µg/mL in experiment [2] and over 100 µg/mL in experiment [3]. The compound also returned an inhibition in the experiment on Mycobacterium of 90%.
For `CN(C)C(=O)C[C@H](CSc1ccccc1)Nc1c(C(=O)N/N=C/c2cccnc2)cnc2ccc(F)cc12`, the MIC was 5 µg/mL (≈ 9.42 µM) in experiment [1], 10 µg/mL (≈ 18.8 µM) in experiment [2] and over 100 µg/mL in experiment [3]. Also, the concentration for half-maximal inhibition (IC50) in the experiment on Vero was over 62.5 µg/mL. This compound registered an inhibition in the experiment on Mycobacterium of 90%.
For the compound `COc1ccc(/C=N/NC(=O)c2cnc3c(C(F)(F)F)cccc3c2N[C@@H](CSc2ccccc2)CC(=O)N(C)C)cc1O`, the minimal inhibitory concentration (MIC) in experiment [1] is 5 µg/mL (≈ 7.99 µM); in experiment [2], 10 µg/mL (≈ 16 µM); in experiment [3], over 100 µg/mL. For the same compound, in the experiment with Vero, the IC50 was over 62.5 µg/mL. In the experiment on Mycobacterium, this compound came in with an inhibition of 90%.
The matching figures for `CN(C)C(=O)C[C@H](CSc1ccccc1)Nc1c(C(=O)N/N=C/c2ccccc2F)cnc2c(C(F)(F)F)cccc12`: 2.5 µg/mL (≈ 4.18 µM), over 100 µg/mL, 5 µg/mL (≈ 8.37 µM), over 62.5 µg/mL and 90%.
The matching figures for `CN(C)C(=O)C[C@H](CSc1ccccc1)Nc1c(C(=O)N/N=C/c2ccc(F)cc2)cnc2ccc(F)cc12`: 1 µg/mL (≈ 1.83 µM), 5 µg/mL (≈ 9.13 µM), 10 µg/mL (≈ 18.3 µM), over 62.5 µg/mL and 95%.
The like results for `CO[C@H]1/C=C/O[C@@]2(C)Oc3c(C)c(O)c4c(O)c(c(/C=N/N5CCN(C)CC5)c(O)c4c3C2=O)NC(=O)/C(C)=C\C=C\[C@H](C)[C@H](O)[C@@H](C)[C@@H](O)[C@@H](C)[C@H](OC(C)=O)[C@@H]1C` [RIFAMPIN] were, in that order, 0.5 µg/mL (≈ 0.608 µM), 1.5 µg/mL (≈ 1.82 µM), 1.5 µg/mL (≈ 1.82 µM), over 62.5 µg/mL and over 95%.
For `CN(C)C(=O)C[C@H](CSc1ccccc1)Nc1c(C(=O)N/N=C/c2ccc(F)cc2)cnc2c(C(F)(F)F)cccc12`, the minimum inhibitory concentration (MIC) in experiment [1] was 5 µg/mL (≈ 8.37 µM); in experiment [2], 10 µg/mL (≈ 16.7 µM); in experiment [3], over 100 µg/mL. The IC50 in the experiment on Vero was over 62.5 µg/mL. In addition, in the experiment on Mycobacterium, the inhibition stood at 90%.
The matching figures for `CN(C)C(=O)C[C@H](CSc1ccccc1)Nc1c(C(=O)N/N=C/c2ccc(OC(F)(F)F)cc2)cnc2ccc(F)cc12`: 2.5 µg/mL (≈ 4.07 µM), 5 µg/mL (≈ 8.15 µM), over 100 µg/mL, over 62.5 µg/mL and 90%.
The matching figures for `CN(C)C(=O)C[C@H](CSc1ccccc1)Nc1c(C(=O)N/N=C/c2ccc(Br)s2)cnc2c(C(F)(F)F)cccc12`: 10 µg/mL (≈ 15 µM), over 100 µg/mL, over 100 µg/mL, over 62.5 µg/mL and 90%.
Take `COc1ccc(/C=N/NC(=O)c2cnc3c(C(F)(F)F)cccc3c2N[C@@H](CSc2ccccc2)CC(=O)N(C)C)cc1`: the minimal inhibitory concentration (MIC) in experiment [1], in experiment [2] and in experiment [3] was over 100 µg/mL each time. Further, in the experiment on Mycobacterium, the inhibition was 0%.
Turning to `COc1ccc(/C=N/NC(=O)c2cnc3ccc(F)cc3c2N[C@@H](CSc2ccccc2)CC(=O)N(C)C)cc1`, the MIC was 10 µg/mL (≈ 17.9 µM) in experiment [1], over 100 µg/mL in experiment [2] and over 100 µg/mL in experiment [3]. The same compound came in with an inhibition in the experiment with Mycobacterium of 0%.
For the compound `CSc1ccccc1/C=N/NC(=O)c1cnc2ccc(F)cc2c1N[C@@H](CSc1ccccc1)CC(=O)N(C)C`, the minimal inhibitory concentration (MIC) in experiment [1], in experiment [2] and in experiment [3] was over 100 µg/mL each time. Moreover, in the experiment with Mycobacterium, the inhibition was 0%.
For the compound `CSc1ccccc1/C=N/NC(=O)c1cnc2c(C(F)(F)F)cccc2c1N[C@@H](CSc1ccccc1)CC(=O)N(C)C`, the minimal inhibitory concentration (MIC) in experiment [1], in experiment [2] and in experiment [3] was over 100 µg/mL each time. Moreover, the inhibition in the experiment on Mycobacterium is 0%.
`CN(C)C(=O)C[C@H](CSc1ccccc1)Nc1c(C(=O)N/N=C/c2ccccc2F)cnc2ccc(F)cc12`: the values for the MIC in experiment [1], in experiment [2] and in experiment [3] were 1 µg/mL (≈ 1.83 µM), 5 µg/mL (≈ 9.13 µM) and 10 µg/mL (≈ 18.3 µM), respectively. This compound also showed an IC50 in the experiment on Vero of over 62.5 µg/mL. In the experiment with Mycobacterium, this compound showed an inhibition of over 95%.
With `CN(C)C(=O)C[C@H](CSc1ccccc1)Nc1c(C(=O)N/N=C/c2ccc(Br)s2)cnc2ccc(F)cc12`, the MIC in experiment [1], in experiment [2] and in experiment [3] was over 100 µg/mL in each case. For the same compound, the inhibition in the experiment on Mycobacterium was 0%.
As to `CSCC/C=N/NC(=O)c1cnc2ccc(F)cc2c1N[C@@H](CSc1ccccc1)CC(=O)N(C)C`, the minimum inhibitory concentration (MIC) in experiment [1], in experiment [2] and in experiment [3] was over 100 µg/mL in each case. The inhibition in the experiment on Mycobacterium stood at 0%.
Take `CN(C)C(=O)C[C@H](CSc1ccccc1)Nc1c(C(=O)N/N=C/c2cc(F)ccc2O)cnc2ccc(F)cc12`: the minimum inhibitory concentration (MIC) is 10 µg/mL (≈ 17.7 µM) in experiment [1], over 100 µg/mL in experiment [2] and over 100 µg/mL in experiment [3]. For the same compound, the inhibition in the experiment with Mycobacterium is 0%.
In the case of `CN(C)C(=O)C[C@H](CSc1ccccc1)Nc1c(C(=O)N/N=C/c2ccc(OC(F)(F)F)cc2)cnc2c(C(F)(F)F)cccc12`, the results for the MIC in experiment [1], in experiment [2] and in experiment [3] were 5 µg/mL (≈ 7.53 µM), 5 µg/mL (≈ 7.53 µM) and over 100 µg/mL, respectively. For the same compound, the IC50 in the experiment on Vero was over 62.5 µg/mL. The inhibition in the experiment with Mycobacterium was found to be 90%.
As for `COc1ccc(/C=N/NC(=O)c2cnc3ccc(F)cc3c2N[C@@H](CSc2ccccc2)CC(=O)N(C)C)cc1O`, the minimal inhibitory concentration (MIC) in experiment [1] was 5 µg/mL (≈ 8.69 µM); in experiment [2], 5 µg/mL (≈ 8.69 µM); in experiment [3], over 100 µg/mL. Moreover, the IC50 in the experiment on Vero is over 62.5 µg/mL. This compound returned an inhibition in the experiment with Mycobacterium of 90%.
Turning to `CN(C)C(=O)C[C@H](CSc1ccccc1)Nc1c(C(=O)N/N=C/c2cc(F)ccc2O)cnc2c(C(F)(F)F)cccc12`, the MIC in experiment [1] was 10 µg/mL (≈ 16.3 µM); in experiment [2], over 100 µg/mL; in experiment [3], over 100 µg/mL. Besides, the inhibition in the experiment with Mycobacterium amounted to 0%.
For the compound `CCCCCCCC/C=N/NC(=O)c1cnc2ccc(F)cc2c1N[C@@H](CSc1ccccc1)CC(=O)N(C)C`, the minimal inhibitory concentration (MIC) in experiment [1] was determined as 1 µg/mL (≈ 1.77 µM); in experiment [2], 5 µg/mL (≈ 8.84 µM); in experiment [3] it was 10 µg/mL (≈ 17.7 µM). The same compound gave an IC50 in the experiment with Vero of over 62.5 µg/mL. Also, the inhibition in the experiment on Mycobacterium is over 95%.
On to `COc1ccc(/C=N/NC(=O)c2cnc3c(C(F)(F)F)cccc3c2N[C@@H](CSc2ccccc2)CC(=O)N(C)C)c(F)c1`, for which the results for the minimum inhibitory concentration (MIC) in experiment [1], in experiment [2] and in experiment [3] were 10 µg/mL (≈ 15.9 µM), over 100 µg/mL and over 100 µg/mL, respectively. In the experiment with Mycobacterium, this compound came in with an inhibition of 90%.
As to `COc1ccc(/C=N/NC(=O)c2cnc3ccc(F)cc3c2N[C@@H](CSc2ccccc2)CC(=O)N(C)C)c(F)c1`, the minimum inhibitory concentration (MIC) in experiment [1] is 5 µg/mL (≈ 8.66 µM); in experiment [2], over 100 µg/mL; in experiment [3] it was over 100 µg/mL. Further, in the experiment on Mycobacterium, the inhibition was found to be 0%.
With `CCCCCCCC/C=N/NC(=O)c1cnc2c(C(F)(F)F)cccc2c1N[C@@H](CSc1ccccc1)CC(=O)N(C)C`, the MIC in experiment [1] came out at 1 µg/mL (≈ 1.62 µM); in experiment [2], 5 µg/mL (≈ 8.12 µM); in experiment [3], 10 µg/mL (≈ 16.2 µM). Further, the IC50 in the experiment on Vero was over 62.5 µg/mL. Further, in the experiment with Mycobacterium, the inhibition was over 95%.
The matching figures for `CN(C)C(=O)C[C@H](CSc1ccccc1)Nc1c(C(=O)N/N=C/c2cccc(OC(F)(F)C(F)F)c2)cnc2c(C(F)(F)F)cccc12`: 1 µg/mL (≈ 1.44 µM), 2.5 µg/mL (≈ 3.59 µM), 5 µg/mL (≈ 7.19 µM), over 62.5 µg/mL and over 95%.
